Where two headings read alike, the source gives them in different places. Blank lines part the entries; values can stand above or below the molecule they belong to.
Assays:
WM-164 = assay: SRB cytotoxicity assay, WM-164 melanoma cells; assay type: cell-based, human; details: read-out: IC50 ± SEM, WM-164, 96 h treatment
PPC-1 = assay: SRB cytotoxicity assay, PPC-1 prostate cancer cells; assay type: cell-based, human; details: read-out: IC50 ± SEM, PPC-1
LNCaP = assay: SRB cytotoxicity assay, LNCaP prostate cancer cells; assay type: cell-based, human; details: read-out: IC50 ± SEM, LNCaP
A375 = assay: SRB cytotoxicity assay, A375 melanoma cells; assay type: cell-based, human; details: read-out: IC50 ± SEM, A375, 96 h treatment
DU 145 = assay: SRB cytotoxicity assay, DU 145 prostate cancer cells; assay type: cell-based, human; details: read-out: IC50 ± SEM, DU 145
B16-F1 = assay: SRB cytotoxicity assay, B16-F1 mouse melanoma cells; assay type: cell-based; details: read-out: IC50 ± SEM, B16-F1, 96 h treatment
PC-3 = assay: SRB cytotoxicity assay, PC-3 prostate cancer cells; assay type: cell-based, human; details: read-out: IC50 ± SEM, PC-3
cancer cell lines = assay type: cell-based; details: for antiproliferative activity: text summary of Tables 1–3; for IC50: read-out: activity/potency range across cancer cell lines; for activity relative to 47: IC50 values of Table 4
Bovine brain tubulin = assay: In vitro tubulin polymerization assay; assay type: biochemical; details: 5 µM compound, 20 min incubation
Procedure, shortened: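 Bovine brain tubulin (0.4 mg, >97% pure) combined with test compound in general tubulin buffer (80 mM PIPES, 2.0 mM MgCl₂, 0.5 mM EGTA, 1 mM GTP, pH 6.9) at 37 °C. Polymerization tracked as A340 read every 1 min over 20 min. Inhibition expressed against vehicle.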

[1] = Aqueous solubility, Multiscreen solubility filter plate with LC-MS/MS; assay type: physicochemical; details: for solubility compared with compound 1: Figure 3
[2] = Rat pharmacokinetic study; assay type: in vivo, Sprague–Dawley rats; details: 10 mg/kg

Molecule: 3-(3,4,5-Trimethoxyphenylsulfinyl)biphenyl [Compound 25]
- IC50 (WM-164): > 10 µM
- IC50 (PPC-1; SRB assay, 96 h treatment): > 10 µM
- IC50 (LNCaP; SRB assay, 96 h treatment): > 10 µM
- IC50 (A375): > 10 µM
- IC50 (DU 145; SRB assay, 96 h treatment): > 10 µM
- IC50 (B16-F1): > 10 µM
- IC50 (PC-3; SRB assay, 96 h treatment): > 10 µM

Molecule: 3-(3,4,5-Trimethoxyphenylsulfonyl)biphenyl [Compound 24]
- IC50 (WM-164): > 10 µM
- IC50 (PPC-1; SRB assay, 96 h treatment): > 10 µM
- IC50 (LNCaP; SRB assay, 96 h treatment): > 10 µM
- IC50 (A375): > 10 µM
- IC50 (DU 145; SRB assay, 96 h treatment): > 10 µM
- IC50 (B16-F1): > 10 µM
- IC50 (PC-3; SRB assay, 96 h treatment): > 10 µM

Molecule: COc1cc(C(=O)C2COC(c3ccccc3)=N2)cc(OC)c1OC (stereo in doubt) [Compound 5, (2R)-(2-Phenyl-4,5-dihydro-oxazol-4-yl)-(3,4,5-trimethoxy-phenyl)-methanone]
- antiproliferative activity (cancer cell lines): hundreds of nanomolar range

Molecule: COc1cc(C(=O)c2csc(-c3ccccc3)n2)cc(OC)c1OC [Compound 1]
- IC50 (PPC-1; Homo sapiens, PPC-1, 96 h): 0.043 ± 0.005 µM
- IC50 (PC-3; Homo sapiens, PC-3, 96 h): 0.021 ± 0.001 µM

Molecule: COc1cc(C(=O)c2coc(-c3ccccc3)n2)cc(OC)c1OC [Compound 6, (2R)-(2-Phenyl-oxazol-4-yl)-(3,4,5-trimethoxy-phenyl)-methanone]
- antiproliferative activity (cancer cell lines): hundreds of nanomolar range

Molecule: COc1cc(C(=O)c2cccc(-c3ccccc3)c2)cc(OC)c1OC [Compound 9a, Biphenyl-3-yl(3,4,5-trimethoxyphenyl)methanone]
- antiproliferative activity (cancer cell lines): hundreds of nanomolar range

Molecule: COc1cc(C(=O)c2cc(-c3ccccc3)n[nH]2)cc(OC)c1OC [Compound 9f, (3-Phenyl-1H–pyrazol-5-yl)(3,4,5-trimethoxyphenyl)methanone]
- antiproliferative activity (cancer cell lines): hundreds of nanomolar range

Molecule: COc1cc(C(=O)N2CCC(c3ccccc3)CC2)cc(OC)c1OC [Compound 9i, (4-Phenylpiperidin-1-yl)(3,4,5-trimethoxyphenyl)methanone]
- antiproliferative activity (cancer cell lines): totally abolished activity

Molecule: COc1cc(/C(=N/O)c2csc(-c3ccccc3)n2)cc(OC)c1OC [Compound 13a, (Z)-(2-Phenylthiazol-4-yl)(3,4,5-trimethoxyphenyl)methanoneOxime]
- activity of syn-isomer relative to anti isomer 13b (cancer cell lines; 13a vs 13b): 10 fold

Molecule: CO/N=C(/c1cc(OC)c(OC)c(OC)c1)c1csc(-c2ccccc2)n1 [Compound 13c, (Z)-(2-Phenylthiazol-4-yl)(3,4,5-trimethoxyphenyl)methanone O-Methyl Oxime]
- IC50 (PPC-1; Homo sapiens, PPC-1, 96 h): > 10 µM

Molecule: CO/N=C(\c1cc(OC)c(OC)c(OC)c1)c1csc(-c2ccccc2)n1 [Compound 13d, (E)-(2-Phenylthiazol-4-yl)(3,4,5-trimethoxyphenyl)methanone O-Methyl Oxime]
- IC50 (LNCaP; Homo sapiens, LNCaP, 96 h): > 10 µM
- IC50 (PC-3; Homo sapiens, PC-3, 96 h): > 10 µM

Molecule: COc1cc(/C(=N\N)c2csc(-c3ccccc3)n2)cc(OC)c1OC [Compound 14b, (E)-4-(Hydrazono(3,4,5-trimethoxyphenyl)methyl)-2-phenylthiazole]
- IC50 (DU 145; Homo sapiens, DU-145, 96 h): 1.21 µM

- IC50 (cancer cell lines): 0.02 to 0.06 µM
Molecule: COc1cc(/C(=N\C#N)c2csc(-c3ccccc3)n2)cc(OC)c1OC [Compound 16, N-((2-Phenylthiazol-4-yl)(3,4,5-trimethoxyphenyl)methylene)cyanamide]

Molecule: COc1cc(C(=O)c2csc(-c3ccc4[nH]ccc4c3)n2)cc(OC)c1OC [Compound 36, (2-(1H–Indol-5-yl)thiazol-4-yl)(3,4,5-trimethoxyphenyl)methanone]
- inhibition of tubulin polymerization as compared to vehicle (Bovine brain tubulin): 69%

- increase in solubility compared with compound 1 ([1]; PBS, HCl salt): over 35 fold
- solubility at […] ([1]; phosphate buffered saline (PBS) buffer, pH 7.4): ≥ 35 µg/mL
Molecule: COc1cc(C(=O)c2csc(-c3ccc(CN)cc3)n2)cc(OC)c1OC.Cl [Compound 39, (2-(4-(Aminomethyl)phenyl)thiazol-4-yl)(3,4,5-trimethoxyphenyl)-methanone Hydrochloride]

Molecule: CNCc1ccc(-c2nc(C(=O)c3cc(OC)c(OC)c(OC)c3)cs2)cc1.Cl [Compound 40, (2-(4-((Methylamino)methyl)phenyl)thiazol-4-yl)(3,4,5-trimeth-oxyphenyl)methanone Hydrochloride]
- antiproliferative activity (cancer cell lines): abrogated activity

Molecule: COc1cc(C(=O)c2csc(-c3ccc(CN(C)C)cc3)n2)cc(OC)c1OC.Cl [Compound 42, (2-(4-((Dimethylamino)methyl)phenyl)thiazol-4-yl)(3,4,5-trimeth-oxyphenyl)methanone Hydrochloride]
- antiproliferative activity (cancer cell lines): abrogated activity

Molecule: COc1cc(C(=O)c2csc(Nc3ccccc3)n2)cc(OC)c1OC [Compound 45a, (2-(Phenylamino)thiazol-4-yl)(3,4,5-trimethoxyphenyl)methanone]
- solubility compared with compound 1 ([1]; PBS): improved solubility
- activity relative to 47 (cancer cell lines): over 20 fold
- IC50 (cancer cell lines): 0.035 to 0.065 µM

- solubility compared with compound 1 ([1]; PBS): improved solubility
- IC50 (cancer cell lines): 0.035 to 0.065 µM
Molecule: COc1cc(C(=O)c2csc(Nc3ccc(F)cc3)n2)cc(OC)c1OC [Compound 45c, (2-(p-Fluorophenylamino)thiazol-4-yl)(3,4,5-trimethoxyphenyl)-methanone]

Molecule: COc1cc(C(=O)c2csc(Nc3ccc(C)cc3)n2)cc(OC)c1OC.Cl [Compound 46b, (2-(p-Tolylamino)thiazol-4-yl)(3,4,5-trimethoxyphenyl)methanone Hydrochloride Salt]
- activity relative to 47 (cancer cell lines): over 20 fold
- IC50 (cancer cell lines): 0.035 to 0.065 µM

- increased exposure (AUC) by the oral route as compared to 1 [2]: more than 4.3 fold
Molecule: COc1cc(C(=O)c2csc(Nc3ccc(F)cc3)n2)cc(OC)c1OC.Cl [Compound 46c, (2-(p-Fluorophenylamino)thiazol-4-yl)(3,4,5-trimethoxyphenyl)-methanone Hydrochloride Salt]

Molecule: (E)-2-Phenyl-4-(3,4,5-trimethoxystyryl)thiazole [Compound 21]
- antiproliferative activity (cancer cell lines): lost activity
- IC50 (WM-164): 30.8 ± 12 µM
- IC50 (PPC-1; SRB assay, 96 h treatment): > 10 µM
- IC50 (LNCaP; SRB assay, 96 h treatment): > 10 µM
- IC50 (A375): > 100 µM
- IC50 (DU 145; SRB assay, 96 h treatment): > 10 µM
- IC50 (B16-F1): 32.8 ± 13 µM
- IC50 (PC-3; SRB assay, 96 h treatment): > 10 µM

Molecule: (Z)-2-Phenyl-4-(3,4,5-trimethoxystyryl)thiazole [Compound 20]
- antiproliferative activity (cancer cell lines): lost activity
- IC50 (WM-164): 10.6 ± 5.8 µM
- IC50 (PPC-1; SRB assay, 96 h treatment): > 10 µM
- IC50 (LNCaP; SRB assay, 96 h treatment): > 10 µM
- IC50 (A375): 46.5 ± 23.3 µM
- IC50 (DU 145; SRB assay, 96 h treatment): > 10 µM
- IC50 (B16-F1): 11 ± 2.8 µM
- IC50 (PC-3; SRB assay, 96 h treatment): > 10 µM

Molecule: Biphenyl-3-yl(3,4,5-trimethoxyphenyl)sulfane [Compound 23]
- IC50 (WM-164): 2 ± 1.2 µM
- IC50 (PPC-1; SRB assay, 96 h treatment): 2.3 ± 0.1 µM
- IC50 (LNCaP; SRB assay, 96 h treatment): 2.3 ± 0.2 µM
- IC50 (A375): 1.6 ± 0.4 µM
- IC50 (DU 145; SRB assay, 96 h treatment): > 10 µM
- IC50 (B16-F1): 2.4 ± 0.9 µM
- IC50 (PC-3; SRB assay, 96 h treatment): > 10 µM

Molecule: N-(3,4,5-Trimethoxyphenyl)biphenyl-3-sulfinamide [Compound 26]
- IC50 (WM-164): > 10 µM
- IC50 (PPC-1; SRB assay, 96 h treatment): > 10 µM
- IC50 (LNCaP; SRB assay, 96 h treatment): > 10 µM
- IC50 (A375): > 10 µM
- IC50 (DU 145; SRB assay, 96 h treatment): > 10 µM
- IC50 (B16-F1): > 10 µM
- IC50 (PC-3; SRB assay, 96 h treatment): > 10 µM

From article PMC4755333 (Journal of medicinal chemistry, 2011)
